# Activity calls are given as the source filed them. The calls are words filed in the database; no cut-off is given here.
# Experiments:
# Human adenovirus 5 [1] = assay: Antiviral activity against Human adenovirus type 5 F2853-5b infected in A549 cells assessed as inhibition of DNA replication by QPCR assay; type: functional, organism-based; conditions: Human mastadenovirus C
# In short: (§1)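 A549 cells (about 10^5/well) were seeded the day before. Compound (0.5–15 µM, DMSO <1%) and 1 pg virions/cell were added together in DMEM with 1% FBS and held 24 h at 37°C. DNA was then extracted and viral genomes counted by TaqMan QPCR (AdDF probe, Ad5 or Ad11 DNA standards 5–5×10^5 copies), normalized to RNase P. EC50 is the 50% replication inhibition point, from at least two independent duplicate experiments.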
# [2] = Antiviral activity against Human adenovirus type 11p slobitski infected in A549 cells assessed as inhibition of DNA replication by QPCR assay; type: functional, cell-based, Human adenovirus 11p; conditions: Human mastadenovirus B; in short: as §1
# Human adenovirus 5 [3] = assay: Antiviral activity against Human adenovirus type 5 infected in human A549 cells assessed as inhibition of viral replication by QPCR at 15 uM after 24 hrs; type: functional, organism-based
# In short: (§2)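 A549 cells (~10^5/well) seeded the day before; compound (0.5–15 µM) and 1 pg Ad virions per cell added together in DMEM with 1% FBS, final DMSO <1%. After 24 h at 37 °C, 5% CO2, cells harvested and DNA extracted. Viral genomes quantified by real-time PCR against Ad5 DNA standard curves, normalized to cellular RNase P. EC50 taken as 50% inhibition of replication; three independent duplicate experiments.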
# Human adenovirus 5 [4] = assay: Antiviral activity against Human adenovirus type 5 infected in human A549 cells assessed as inhibition of viral replication by QPCR at 5 uM after 24 hrs; type: functional, organism-based; in short: as §2
# A549 [5] = assay: Inhibition of [35S]-labeled Human adenovirus type 11p slobitski binding to human A549 cells at 15 uM; type: functional, cell-based; conditions: Human adenovirus 11p
# In short: (§3)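 A549 cells detached with 0.05% EDTA, allowed to recover 1 h, then suspended in PBS with 1% FBS and 0.01% NaN3 (200,000/well) on ice. Compound at 5 and 15 µM final, DMSO <1%, plus 5 pg 35S-labeled Ad5 or Ad11p virions per cell, rocked 1 h on ice. Cells washed three times; bound radioactivity counted by liquid scintillation. Three independent duplicate experiments.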
# [6] = Cytotoxicity against human Fibroblast cells assessed as dead cells at 15 uM after 24 hrs using PI by FACS analysis; type: cell-based
# [7] = Antiviral activity against Human adenovirus type 4 RI-67 infected in A549 cells assessed as inhibition of DNA replication by QPCR assay; type: functional, cell-based, Human adenovirus 4; conditions: Human mastadenovirus E, RI-67, A549; in short: as §1
# Human adenovirus 5 [8] = assay: Inhibition of [35S]-labeled Human adenovirus type 5 F2853-5b binding to human A549 cells at 15 uM; type: functional, organism-based; in short: as §3
# [9] = Selectivity index, ratio of CC50 for human A549 cells to EC50 for Human adenovirus type 11p; type: toxicity, cell-based; conditions: read-out: Selectivity Index
# In short: (§4)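 About 50,000 A549 cells seeded the day before; compound titrated in DMEM with 1% FBS for 24 h. XTT then added and incubated 2 h at 37 °C, with absorbance read at 450 nm. CC50 is the concentration leaving 50% of cells viable. Selectivity index is CC50 divided by the QPCR EC50 for each virus. Three independent duplicate experiments.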
# A549 [10] = assay: Cytotoxicity against human A549 cells assessed as dead cells at 15 uM after 24 hrs using PI by FACS analysis; type: cell-based; conditions: a549, 24 h
# In short: (§5)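 A549 cells (2×10^5) seeded the day before in DMEM with 1% FBS; K562 cells (200,000) in RPMI 1640 with 5% FBS added just before compound. Compound at 5 and 15 µM, DMSO <1%, 24 h at 37 °C, 5% CO2. Cells washed, resuspended in PBS with 1 µg propidium iodide; dead cells counted by flow cytometry. Two independent duplicate experiments.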
# [11] = Selectivity index, ratio of CC50 for human A549 cells to EC50 for Human adenovirus type 5; type: toxicity, cell-based; conditions: read-out: Selectivity Index; in short: as §4
# [12] = Cytotoxicity against human A549 cells by XTT assay; type: cell-based; in short: as §4
# [13] = Antiviral activity against Human adenovirus type 41 Tak infected in A549 cells assessed as inhibition of DNA replication by QPCR assay; type: functional, cell-based, Human adenovirus 41; conditions: Human mastadenovirus F; in short: as §1
# [14] = Antiviral activity against Human adenovirus type 11p infected in human A549 cells assessed as inhibition of viral replication by QPCR after 24 hrs; type: functional, cell-based, Human adenovirus 11p; conditions: Human mastadenovirus B, A549, 24 h; in short: as §2
# K562 = assay: Cytotoxicity against human K562 cells assessed as dead cells at 15 uM after 24 hrs using PI by FACS analysis; type: cell-based; conditions: k562, 24 h; in short: as §5
# [15] = Antiviral activity against Human adenovirus type 11p in human K562 cells harboring green fluorescent protein-expressing RCAd11pGFP vector assessed as inhibition of RCAd11pGFP genome expression; type: functional, cell-based, Human adenovirus 11p; conditions: Human mastadenovirus B
# In short: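 K562 cells (50,000/well) in phenol-red-free RPMI with 5% FBS, infected with RCAd11pGFP at 1 pg/cell. The 5 mM DMSO stock was diluted 1:1 serially from 25 to 0.78 µM, with final DMSO <1%, run in triplicate.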
# [16] = Antiviral activity against Human adenovirus type 11p in human K562 cells harboring green fluorescent protein-expressing RCAd11pGFP vector assessed as inhibition of RCAd11pGFP genome expression at 50 uM relative to untreated control; type: functional, Human adenovirus 11p; conditions: Human mastadenovirus B
# In short: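 Single-point screen done once in K562 cells (50,000/well) in phenol-red-free RPMI with 5% FBS, with RCAd11pGFP at 1 pg/cell. Compound was at 50 µM final, from a 5 mM DMSO stock. Each plate held six DMSO-only uninfected wells and six infected DMSO wells. After 24 h at 37°C in 5% CO2, GFP fluorescence was read at 485 nm, then MTT viability.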
# Human adenovirus 5 [17] = assay: Antiviral activity against Human adenovirus type 5 F2853-5b infected in human A549 cells assessed as inhibition of hexon protein expression after 24 hrs using propidium iodide by FACS analysis; type: functional, organism-based; conditions: in the assay text read “using anti-hexon monoclonal antibody” for “using propidium iodide”
# In short: (§6)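 A549 cells (~2×10^5) seeded the day before. Compound (5 and 15 µM) added together with virus, 1 pg Ad5 or 0.5 pg Ad11p virions per cell, in DMEM with 1% FBS, DMSO <1%. After 24 h at 37 °C cells fixed in 2% paraformaldehyde and permeabilized with saponin. Stained with anti-hexon mouse monoclonal then Alexa Fluor 488 anti-mouse; read by flow cytometry. Two independent duplicate experiments.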
# [18] = Cytotoxicity against human K562 cells assessed as viable cells after 24 hrs by MTT assay; type: cell-based; conditions: read-out: Activity
# In short: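 K562 cells (50,000/well) in phenol-red-free RPMI with 5% FBS, compound at 50 µM final (serial 25–0.78 µM in triplicate for dose-response), 24 h at 37 °C, 5% CO2, after the GFP fluorescence read. MTT added for 2 h, formazan dissolved in acidic isopropanol/Triton X-100, absorbance at 570 nm.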
# A549 [19] = assay: Antiviral activity against Human adenovirus type 11p in human A549 cells harboring green fluorescent protein-expressing RCAd11pGFP vector assessed as inhibition of RCAd11pGFP genome expression; type: functional, cell-based; conditions: Human adenovirus 11p
# [20] = Antiviral activity against Human adenovirus type 31 1315/63 infected in A549 cells assessed as inhibition of DNA replication by QPCR assay; type: functional, cell-based, Human adenovirus 31; conditions: Human mastadenovirus A, 1315/63, A549; in short: as §1
# Human adenovirus D37 = assay: Antiviral activity against Human adenovirus type 37 1477 infected in A549 cells assessed as inhibition of DNA replication by QPCR assay; type: functional, organism-based; conditions: Human mastadenovirus D, 1477, A549; in short: as §1
# Human adenovirus 5 [21] = assay: Antiviral activity against Human adenovirus type 5 infected in human A549 cells assessed as inhibition of viral replication by QPCR after 24 hrs; type: functional, organism-based; conditions: Human mastadenovirus C, A549, 24 h; in short: as §2
# A549 [22] = assay: Antiviral activity against Human adenovirus type 11p slobitski infected in human A549 cells assessed as inhibition of hexon protein expression after 24 hrs using propidium iodide by FACS analysis; type: functional, cell-based; conditions: Human adenovirus 11p, in the assay text read “using anti-hexon monoclonal antibody” for “using propidium iodide”; in short: as §6
structure (smiles),measurement,setting,value
Nc1ccn(C[C@@H](CO)OCP(=O)(O)O)c(=O)n1 [CIDOFOVIR],EC50,Human adenovirus 5 [1],19.9 µM
same,EC50,[2],16.5 µM
O=C(Nc1ccccc1C(=O)Nc1ccccc1C(=O)Nc1ccccc1C(=O)O)c1ccccc1,inhibition,Human adenovirus 5 [3],inactive
same,inhibition,Human adenovirus 5 [4],inactive
O=C(Nc1ccccc1C(=O)O)c1ccccc1,inhibition,Human adenovirus 5 [3],inactive
same,inhibition,Human adenovirus 5 [4],inactive
O=C(Nc1ccccc1C(=O)Nc1ccccc1C(=O)O)c1ccccc1,EC50,Human adenovirus 5 [1],3.7 µM
same,inhibition,A549 [5],inactive
same,inhibition,Human adenovirus 5 [3],Active
same,Activity,[6],< 2%
same,EC50,[7],3.6 µM
same,inhibition,Human adenovirus 5 [4],Active
same,inhibition,Human adenovirus 5 [8],inactive
same,selectivity ratio,[9],68
same,Activity,A549 [10],< 2%
same,selectivity ratio,[11],54
same,CC50,[12],199 µM
same,EC50,[13],2.4 µM
same,EC50,[14],2.9 µM
same,Activity,K562,< 2%
same,EC50,[15],28.6 µM
same,EC50,[2],2.9 µM
same,inhibition at 50 µM,[16],100%
same,inhibition,Human adenovirus 5 [17],Dose-dependent effect
same,viability at 24 h,[18],100%
same,inhibition,A549 [19],Active
same,EC50,[20],3.9 µM
same,EC50,Human adenovirus D37,4.7 µM
same,EC50,Human adenovirus 5 [21],3.7 µM
same,inhibition,A549 [22],Dose-dependent effect
